# Measurements published in ChEMBL document CHEMBL3734738, “A structure-activity relationship of non-peptide macrocyclic histone deacetylase inhibitors and their anti-proliferative and anti-inflammatory activities” (Bioorg Med Chem, 2015).
# Assays:
# [1] = Selectivity ratio of IC50 for African green monkey Vero cells to IC50 for human A549 cells; type: ADME, cell-based; details: Vero cells and A549 cells, read-out: Ratio IC50
# Summary of the method: (§1)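 Cell viability (MTS) was measured in A549, MCF-7 and Vero cells kept in DMEM with 10% FBS and 1% penicillin-streptomycin. Cells were plated 24 h before drug, then exposed to a range of concentrations for 72 h, with DMSO held at 0.1%. The ratio divides the Vero IC50 by the IC50 for the tumour line, both from this assay.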
# A549 = experiment: Cytotoxicity against human A549 cells after 72 hrs by MTS assay; type: functional, cell-based; details: Homo sapiens, A549, 72 h; read-out: IC50
# Summary of the method: (§2)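 Cells kept in DMEM with 10% FBS and 1% penicillin-streptomycin, seeded in 96-well plates for 24 h, then exposed to a range of drug concentrations for 72 h at 0.1% DMSO; viability read by MTS assay per manufacturer's protocol.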
# Vero = experiment: Cytotoxicity against African green monkey Vero cells after 72 hrs by MTS assay; type: cell-based; details: Chlorocebus sabaeus; summary of the method: as §2
# MCF7 = experiment: Cytotoxicity against human MCF7 cells after 72 hrs by MTS assay; type: functional, cell-based; details: Homo sapiens, MCF7, 72 h; read-out: IC50; summary of the method: as §2
# [2] = target: T1, Protein deacetylase HDAC6 (Homo sapiens, UniProt Q9UBN7); experiment: Inhibition of recombinant HDAC6 (unknown origin) expressed in Escherichia coli BL21(DE3) after 60 mins using trichostatin A by label-free mass spectrometry-based SAMDI assay
# T1 sequence (Q9UBN7 whole entry): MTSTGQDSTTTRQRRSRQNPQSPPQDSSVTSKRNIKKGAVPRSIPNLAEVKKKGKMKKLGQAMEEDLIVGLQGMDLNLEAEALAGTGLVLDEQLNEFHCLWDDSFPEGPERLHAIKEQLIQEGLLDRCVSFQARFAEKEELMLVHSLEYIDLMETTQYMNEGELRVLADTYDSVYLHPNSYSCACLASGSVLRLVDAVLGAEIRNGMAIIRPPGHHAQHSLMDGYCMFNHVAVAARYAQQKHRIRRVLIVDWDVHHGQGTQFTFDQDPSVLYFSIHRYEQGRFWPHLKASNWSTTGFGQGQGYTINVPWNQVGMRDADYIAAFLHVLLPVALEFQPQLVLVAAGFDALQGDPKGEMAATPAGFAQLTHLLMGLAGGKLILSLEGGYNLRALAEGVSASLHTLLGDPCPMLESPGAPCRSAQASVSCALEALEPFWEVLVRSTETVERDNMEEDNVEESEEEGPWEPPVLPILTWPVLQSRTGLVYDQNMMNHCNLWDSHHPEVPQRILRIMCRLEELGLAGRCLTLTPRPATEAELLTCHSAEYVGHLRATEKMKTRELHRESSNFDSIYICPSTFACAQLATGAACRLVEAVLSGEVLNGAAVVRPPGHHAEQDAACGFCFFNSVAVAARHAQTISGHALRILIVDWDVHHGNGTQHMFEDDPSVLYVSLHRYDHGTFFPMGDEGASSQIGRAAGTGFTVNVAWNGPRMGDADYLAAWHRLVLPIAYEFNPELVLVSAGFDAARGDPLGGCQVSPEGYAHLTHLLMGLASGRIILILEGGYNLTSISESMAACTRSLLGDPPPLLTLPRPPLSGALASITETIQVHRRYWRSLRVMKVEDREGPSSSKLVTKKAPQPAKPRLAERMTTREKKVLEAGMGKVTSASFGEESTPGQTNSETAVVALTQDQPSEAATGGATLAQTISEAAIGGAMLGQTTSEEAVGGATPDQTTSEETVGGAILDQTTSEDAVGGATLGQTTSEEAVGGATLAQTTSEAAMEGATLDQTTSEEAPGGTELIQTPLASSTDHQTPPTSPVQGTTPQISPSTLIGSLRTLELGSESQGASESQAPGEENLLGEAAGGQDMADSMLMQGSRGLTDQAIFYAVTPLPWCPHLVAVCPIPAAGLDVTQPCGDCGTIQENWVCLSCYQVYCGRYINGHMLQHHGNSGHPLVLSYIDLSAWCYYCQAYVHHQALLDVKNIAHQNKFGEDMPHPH
# Histone deacetylase 8 = target: T2, Histone deacetylase 8 (Homo sapiens, UniProt Q9BY41); experiment: Inhibition of recombinant HDAC8 (unknown origin) expressed in Escherichia coli BL21(DE3) after 60 mins using trichostatin A by label-free mass spectrometry-based SAMDI assay
# T2 sequence (Q9BY41 whole entry): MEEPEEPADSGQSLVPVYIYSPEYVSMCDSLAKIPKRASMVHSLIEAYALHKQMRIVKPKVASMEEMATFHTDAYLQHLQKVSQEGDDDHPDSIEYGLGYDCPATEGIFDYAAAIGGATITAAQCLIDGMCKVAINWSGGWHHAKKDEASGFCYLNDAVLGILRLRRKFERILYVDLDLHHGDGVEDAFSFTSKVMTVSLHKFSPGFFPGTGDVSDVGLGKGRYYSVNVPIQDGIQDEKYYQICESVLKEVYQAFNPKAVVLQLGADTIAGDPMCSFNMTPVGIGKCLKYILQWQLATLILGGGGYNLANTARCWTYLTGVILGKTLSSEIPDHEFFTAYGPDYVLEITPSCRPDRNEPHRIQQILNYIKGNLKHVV
# Histone deacetylase 1 = Histone deacetylase 1 (Homo sapiens, UniProt Q13547); experiment: Inhibition of recombinant HDAC1 (unknown origin) expressed in Escherichia coli BL21(DE3) after 60 mins using trichostatin A by label-free mass spectrometry-based SAMDI assay
# [3] = Selectivity ratio of IC50 for African green monkey Vero cells to IC50 for human MCF7 cells; type: ADME, cell-based; details: Vero cells and MCF7 cells, read-out: Ratio IC50; summary of the method: as §1
# Chain of Histone deacetylase 1 (Q13547 whole entry): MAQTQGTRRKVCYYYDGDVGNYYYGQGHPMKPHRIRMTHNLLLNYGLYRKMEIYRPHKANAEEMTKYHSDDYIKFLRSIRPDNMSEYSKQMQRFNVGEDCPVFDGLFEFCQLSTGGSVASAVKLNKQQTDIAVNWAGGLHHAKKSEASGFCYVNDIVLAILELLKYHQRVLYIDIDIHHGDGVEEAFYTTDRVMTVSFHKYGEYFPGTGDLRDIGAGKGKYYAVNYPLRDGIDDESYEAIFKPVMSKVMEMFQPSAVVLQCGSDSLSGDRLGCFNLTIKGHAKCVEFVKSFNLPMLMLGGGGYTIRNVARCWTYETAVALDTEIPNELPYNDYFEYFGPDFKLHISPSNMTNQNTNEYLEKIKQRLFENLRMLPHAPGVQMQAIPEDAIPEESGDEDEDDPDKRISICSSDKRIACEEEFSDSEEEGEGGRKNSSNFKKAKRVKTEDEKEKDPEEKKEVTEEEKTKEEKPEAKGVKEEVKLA
smiles,measurement,setting,value
CC[C@H]1OC(=O)[C@H](C)C(=O)[C@H](C)[C@@H](O[C@@H]2O[C@H](C)C[C@H](N(C)Cc3cccc(-c4cn(CCCCCCC(=O)NO)nn4)c3)[C@H]2O)[C@@](C)(OC)C[C@@H](C)C2=NCCN3C(=O)O[C@@]1(C)[C@H]3[C@H]2C,selectivity ratio,[1],2.7
same,IC50,A549,7480 nM
same,IC50,Vero,> 20000 nM
same,IC50,MCF7,860 nM
same,IC50,[2],3.76 nM
same,IC50,Histone deacetylase 8,310 nM
same,IC50,Histone deacetylase 1,54.5 nM
same,selectivity ratio,[3],23
